Laboratory results published in ChEMBL document CHEMBL4043284, “The Synthesized Plant Metabolite 3,4,5-Tri-O-Galloylquinic Acid Methyl Ester Inhibits Calcium Oxalate Crystal Growth in a Drosophila Model, Downregulates Renal Cell Surface Annexin A1 Expression, and Decreases Crystal Adhesion to Cells” (J Med Chem, 2018).
Calls of active or inactive are those of the source. The rule behind the calls is not given here.

What was measured:
[1] = Antioxidant activity assessed as DPPH radical scavenging activity incubated in dark for 20 mins; assay type: functional
In short: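 Compound stock 1 mM in DMSO; 2–20 μL portions made up to 40 μL with DMSO and added to 1.96 mL of 0.1 mM DPPH. Held at RT for 20 min in the dark, then absorbance read at 517 nm. DPPH alone served as control. % radical scavenging = (control − test)/control × 100.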

[2] = Cytotoxicity against MDCK1 cells assessed as decrease in cell viability after 24 hrs by MTT assay; assay type: cell-based; details: Canis lupus familiaris, MDCK1, 24 h
In short: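 MDCKI cells seeded at 1×10^4 per well, exposed 24 h to 0, 5, 10, 25, 50 μM (in DMSO/PBS). MTT (5 mg/mL working solution) added for 3 h at 37°C, then stop solution; OD read at 570 nm. Viability expressed as percent of untreated control after blank subtraction; IC50 reported. Means ± S.D. of three independent experiments.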

[3] = system: MDCK1; experiment: Increase in intracellular AxA1 expression in MDCK1 cells at 50 uM after 3 hrs by laser scanning confocal microscopic method; assay type: functional, cell-based; details: Canis lupus familiaris
In short: (§1)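 MDCKI cells grown overnight on collagen-coated chamber slides and treated ± 50 μM for 3 h. Fixed in 4% paraformaldehyde. Intracellular staining done with 0.2% Triton permeabilization; surface staining done without permeabilization. Rabbit anti-annexin A1 applied overnight at 4°C, then Alexa Fluor 488 anti-rabbit secondary. Nuclei counterstained with TOTO-3. Imaged by confocal microscopy, 63× oil objective.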

[4] = system: MDCK1; experiment: Upregulation of AxA1 expression in cytosolic fractions of MDCK1 cells at 50 uM after 3 hrs by Western blot method; assay type: functional, cell-based; details: Canis lupus familiaris
In short: (§2)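 MDCKI cells seeded at 5×10^5 per well and treated with 50 μM for 3 h. Cytosolic fraction extracted with PIPES/EDTA/0.02% digitonin buffer for 10 min at 4°C. Membrane fraction taken from the pellet in SDS/Tris pH 6.8 buffer. Whole lysate prepared separately. 30 μg protein per lane on 7.5% gel; blots probed for annexin A1, HSP90 and α-enolase, with β-actin as loading control. Bands read by ECL densitometry. Mean ± SEM, n=3.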

[5] = system: MDCK1; experiment: Downregulation of HSP90 expression in membrane fractions of MDCK1 cells at 50 uM after 3 hrs by Western blot method; assay type: functional, cell-based; details: Canis lupus familiaris; in short: as §2
[6] = system: MDCK1; experiment: Upregulation of HSP90 expression in cytosolic fractions of MDCK1 cells at 50 uM after 3 hrs by Western blot method; assay type: functional, cell-based; details: Canis lupus familiaris; in short: as §2
[7] = Effect on total HSP90 expression in MDCK1 cells at 50 uM after 3 hrs by Western blot method; assay type: ADME, cell-based, Canis lupus familiaris; details: dog, mdck1, 3 h; in short: as §2
[8] = system: Drosophila melanogaster; experiment: Inhibition of calcium oxalate crystal size in Oregon R Drosophila melanogaster malpighian tubule model at 100 uM preincubated with test compound alone for 20 mins followed by addition of calcium oxalate along with test compound measured after 1 hr by DIC microscopy; assay type: functional
In short: (§3)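 Malpighian tubules dissected from wild-type Oregon R female flies. Tubules preincubated in iPBS with 100 μM for 20 min, then given 100 μM plus Na-oxalate for 1 h, with solutions renewed every 15 min. Controls received oxalate alone. The first 600 μm of anterior tubule imaged by DIC birefringence. Crystal number and area measured with ImageJ. n=12 per group; means ± SE.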

[9] = Cytotoxicity against MDCK1 cells assessed as decrease in cell viability up to 155 +/- 4 uM after 24 hrs by MTT assay; assay type: cell-based, Canis lupus familiaris; details: dog, mdck1, 24 h
[10] = Inhibition of cell surface associated calcium oxalate monohydrate crystal levels in MDCK1 cells preincubated for 3 to 6 hrs followed by calcium oxalate monohydrate crystal addition measured after 30 mins by phase contrast microscopy relative to control; assay type: functional, Canis lupus familiaris
In short: (§4)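 MDCKI cells seeded at 5×10^5 per well and cultured for 24 h. Pretreated at 0–50 μM for 3 h (concentration series), or at 25 or 50 μM for 1, 3 or 6 h (time course). Cells then washed and exposed to COM crystals (100 μg/mL) for 30 min, followed by five washes with plain medium. Adherent crystals counted by phase-contrast microscopy in 15 random high-power fields, ×400.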

[11] = system: Drosophila melanogaster; experiment: Inhibition of total calcium oxalate crystal area in Oregon R Drosophila melanogaster malpighian tubule model at 100 uM preincubated with test compound alone for 20 mins followed by addition of calcium oxalate along with test compound measured after 1 hr by DIC microscopy; assay type: functional; in short: as §3
[12] = system: MDCK1; experiment: Downregulation of AxA1 expression in membrane fractions of MDCK1 cells at 50 uM after 3 hrs by Western blot method; assay type: functional, cell-based; details: Canis lupus familiaris; in short: as §2
[13] = Effect on total AxA1 expression in MDCK1 cells at 50 uM after 3 hrs by Western blot method; assay type: ADME, cell-based, Canis lupus familiaris; details: dog, mdck1, 3 h; in short: as §2
[14] = system: MDCK1; experiment: Downregulation of alpha-enolase expression in membrane fractions of MDCK1 cells at 50 uM after 3 hrs by Western blot method; assay type: functional, cell-based; details: Canis lupus familiaris; in short: as §2
[15] = system: MDCK1; experiment: Upregulation of alpha-enolase expression in cytosolic fractions of MDCK1 cells at 50 uM after 3 hrs by Western blot method; assay type: functional, cell-based; details: Canis lupus familiaris; in short: as §2
[16] = Inhibition of AxA1 expression in MDCK1 cell surface at 50 uM after 3 hrs by laser scanning confocal microscopic method relative to control; assay type: functional; details: Canis lupus familiaris, MDCK1, 3 h; in short: as §1
[17] = system: MDCK1; experiment: Inhibition of calcium oxalate monohydrate crystal binding to MDCK1 cell surface preincubated for 3 hrs followed by calcium oxalate monohydrate crystal addition measured after 30 mins by phase contrast microscopy; assay type: functional, cell-based; details: Canis lupus familiaris; in short: as §4
[18] = Effect on total alpha-enolase expression in MDCK1 cells at 50 uM after 3 hrs by Western blot method; assay type: ADME, cell-based, Canis lupus familiaris; details: dog, mdck1, 3 h; in short: as §2
[19] = system: Drosophila melanogaster; experiment: Inhibition of calcium oxalate crystallization in Oregon R Drosophila melanogaster malpighian tubule model at 100 uM preincubated with test compound alone for 20 mins followed by addition of calcium oxalate along with test compound measured after 1 hr by DIC microscopy; assay type: functional; in short: as §3
[20] = system: MDCK1; experiment: Inhibition of calcium oxalate monohydrate crystal binding to MDCK1 cell surface at 10 uM preincubated for 3 hrs followed by calcium oxalate monohydrate crystal addition measured after 30 mins by phase contrast microscopy; assay type: functional, cell-based; details: Canis lupus familiaris
In short: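 MDCKI cells (5×10^5 per well) cultured 24 h in complete medium, pretreated 3 h with 0, 1 or 10 μM, washed with PBS, then exposed 30 min to COM crystals (100 μg/mL medium). Unbound crystals removed by five washes with plain DMEM. Adherent crystals counted by phase-contrast microscopy in 15 random high-power fields per well.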

O=C1O[C@H]([C@@H](O)CO)C(O)=C1O [ASCORBIC ACID]
EC50 [1]: 45 µM

COC(=O)[C@]1(O)C[C@@H](O)[C@@H](O)[C@H](O)C1
Activity [1]: inactive | IC50 [2]: 120 µM

COC(=O)[C@]1(O)C[C@@H](OC(=O)c2cc(O)c(O)c(O)c2)[C@@H](OC(=O)c2cc(O)c(O)c(O)c2)[C@H](OC(=O)c2cc(O)c(O)c(O)c2)C1
Activity [3]: Active | Activity [4]: Active | Activity [5]: Active | Activity [6]: Active | Activity [7]: Non-Toxic | inhibition [8]: Active | Activity [9]: Non-Toxic | inhibition (INH) [10]: 50% | inhibition [11]: Active | EC50 [1]: 11 µM | Activity [12]: Active | Activity [13]: Non-Toxic | Activity [14]: Active | Activity [15]: Active | inhibition at 50 µM [16]: 50% | inhibition [17]: Dose-dependent effect | Activity [18]: Non-Toxic | inhibition [19]: Active

O=C(O)c1cc(O)c(O)c(O)c1 [GALLIC ACID]
EC50 [1]: 3 µM | inhibition [20]: Active | IC50 [2]: 34 µM
